Active and inactive are the calls of the source. The calls are words filed in the database; no cut-off is given here.
Key:
L6 [1] = test: Effect on total GLUT1 expression in rat L6 cell lysate at 25 uM after 30 mins to 5 hrs by Western blot analysis; format: functional, cell-based
Method in brief: (§1)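 Fully differentiated L6 myotubes, preconditioned in αMEM with 23.0 mM D-glucose; insulin exposure 30 min, test exposure 5 h. Whole-cell lysates made in Tris-HCl pH 7.5 buffer with phosphatase and protease inhibitors, 40 min at 4 °C. Protein measured by Bradford, 5-60 µg per lane. Western blot probed with rabbit polyclonal anti-GLUT1 or anti-GLUT4.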

L6 [2] = test: Effect on total GLUT4 expression in rat L6 cell lysate at 25 uM after 30 mins to 5 hrs by Western blot analysis; format: functional, cell-based; method in brief: as §1
Mus musculus [3] = test: Antidiabetic activity in overnight fast KKAy mouse assessed as total body glucose clearance at 30 to 75 mg/kg, sc bid for 2 days; format: functional; conditions: dose mg/kg 30-75; route subcutaneous
Cytochrome P450 2C19 = Cytochrome P450 2C19 (Homo sapiens, UniProt P33261); test: Inhibition of CYP2C19 (unknown origin) by luminescent based assay; format: ADME
Chain of Cytochrome P450 2C19 (P33261 whole entry): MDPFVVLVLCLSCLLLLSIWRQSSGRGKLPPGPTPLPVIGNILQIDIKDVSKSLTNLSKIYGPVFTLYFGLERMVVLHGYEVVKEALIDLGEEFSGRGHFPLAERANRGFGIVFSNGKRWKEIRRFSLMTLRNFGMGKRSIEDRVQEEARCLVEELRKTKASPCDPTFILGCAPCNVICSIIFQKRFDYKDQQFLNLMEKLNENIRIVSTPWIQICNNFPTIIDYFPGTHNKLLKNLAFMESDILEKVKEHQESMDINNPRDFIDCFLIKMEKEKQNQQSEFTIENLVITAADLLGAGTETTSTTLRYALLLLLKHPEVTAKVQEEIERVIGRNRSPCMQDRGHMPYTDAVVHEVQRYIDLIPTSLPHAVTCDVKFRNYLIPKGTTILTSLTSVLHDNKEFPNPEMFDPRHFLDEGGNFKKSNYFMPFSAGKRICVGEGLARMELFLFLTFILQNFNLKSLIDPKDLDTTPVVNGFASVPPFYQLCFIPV

Cytochrome P450 2C9 = Cytochrome P450 2C9 (Homo sapiens, UniProt P11712); test: Inhibition of CYP2C9 (unknown origin) by luminescent based assay; format: ADME
Chain of Cytochrome P450 2C9 (P11712 whole entry): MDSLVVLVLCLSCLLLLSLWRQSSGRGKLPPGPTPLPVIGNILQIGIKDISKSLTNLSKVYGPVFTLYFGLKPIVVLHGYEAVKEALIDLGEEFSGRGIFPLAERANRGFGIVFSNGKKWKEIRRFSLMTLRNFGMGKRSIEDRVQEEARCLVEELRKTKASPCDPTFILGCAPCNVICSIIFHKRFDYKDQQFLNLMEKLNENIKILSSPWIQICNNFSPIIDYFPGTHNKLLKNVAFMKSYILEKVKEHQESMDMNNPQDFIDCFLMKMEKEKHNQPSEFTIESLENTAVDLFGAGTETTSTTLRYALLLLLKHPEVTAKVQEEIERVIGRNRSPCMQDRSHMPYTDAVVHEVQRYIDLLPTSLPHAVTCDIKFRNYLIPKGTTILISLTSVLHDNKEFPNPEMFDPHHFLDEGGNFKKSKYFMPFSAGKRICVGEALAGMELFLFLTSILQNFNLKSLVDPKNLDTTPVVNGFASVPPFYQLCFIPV

Cytochrome P450 2D6 = Cytochrome P450 2D6 (Homo sapiens, UniProt P10635); test: Inhibition of CYP2D6 (unknown origin) by luminescent based assay; format: ADME
Chain of Cytochrome P450 2D6 (P10635 whole entry): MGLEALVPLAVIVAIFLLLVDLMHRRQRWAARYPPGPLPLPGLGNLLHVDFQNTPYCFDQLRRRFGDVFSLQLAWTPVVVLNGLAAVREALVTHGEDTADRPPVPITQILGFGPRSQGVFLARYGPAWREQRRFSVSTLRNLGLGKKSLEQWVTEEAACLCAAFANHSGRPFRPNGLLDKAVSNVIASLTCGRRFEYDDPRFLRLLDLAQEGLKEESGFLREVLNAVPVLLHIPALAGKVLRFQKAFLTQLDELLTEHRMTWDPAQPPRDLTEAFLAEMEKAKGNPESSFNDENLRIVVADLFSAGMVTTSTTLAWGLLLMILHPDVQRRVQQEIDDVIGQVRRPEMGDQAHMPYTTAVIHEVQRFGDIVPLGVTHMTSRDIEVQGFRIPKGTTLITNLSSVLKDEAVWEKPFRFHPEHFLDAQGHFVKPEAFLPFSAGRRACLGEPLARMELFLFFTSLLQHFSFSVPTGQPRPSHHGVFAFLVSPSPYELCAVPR

Cytochrome P450 3A4 = Cytochrome P450 3A4 (Homo sapiens, UniProt P08684); test: Inhibition of CYP3A4 (unknown origin) by luminescent based assay; format: ADME
Chain of Cytochrome P450 3A4 (P08684 whole entry): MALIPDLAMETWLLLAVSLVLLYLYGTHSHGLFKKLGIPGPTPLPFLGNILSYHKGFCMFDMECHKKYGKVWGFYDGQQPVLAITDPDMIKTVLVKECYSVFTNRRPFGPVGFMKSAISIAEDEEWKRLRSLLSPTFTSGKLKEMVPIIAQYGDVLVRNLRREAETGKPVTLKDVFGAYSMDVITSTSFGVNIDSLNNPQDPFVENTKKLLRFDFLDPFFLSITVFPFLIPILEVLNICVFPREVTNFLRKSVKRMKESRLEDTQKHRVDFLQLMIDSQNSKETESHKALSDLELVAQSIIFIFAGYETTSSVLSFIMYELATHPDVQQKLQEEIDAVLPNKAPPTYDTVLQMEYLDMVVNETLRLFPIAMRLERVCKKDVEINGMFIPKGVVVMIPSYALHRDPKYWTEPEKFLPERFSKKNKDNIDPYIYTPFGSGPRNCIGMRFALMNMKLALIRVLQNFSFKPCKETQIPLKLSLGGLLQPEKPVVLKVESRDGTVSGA

[4] = Intrinsic clearance in BALB/c mouse liver microsomes at 2 uM; format: ADME, Microsome; conditions: read-out: CLH
Mus musculus [5] = test: Antidiabetic activity in KKAy mouse assessed as reduction of blood glucose level at 30 to 75 mg/kg, sc bid for 4 days measured on day 2 relative to control; format: functional; parameters: scale not given: the % may be the effect or the level left; conditions: dose mg/kg 30-75; route subcutaneous
Method in brief: (§2)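 Hyperglycemic KKAy mice injected s.c. twice daily for 4 days with compound at 30 or 75 mg/kg suspended in sesame oil; controls received sesame oil (150 µl). Blood glucose measured at the indicated times, with day-zero levels taken as 100%. n=10 per group, mean ± SEM, compared with oil-treated group.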

Mus musculus [6] = test: Antidiabetic activity in KKAy mouse assessed as reduction of blood glucose level at 30 to 75 mg/kg, sc bid for 4 days measured on day 1 relative to control; format: functional; parameters: scale not given: the % may be the effect or the level left; conditions: dose mg/kg 30-75; route subcutaneous; method in brief: as §2
Mus musculus [7] = test: Antidiabetic activity in KKAy mouse assessed as reduction of blood glucose level at 30 to 75 mg/kg, sc bid for 4 days; format: functional, organism-based; method in brief: as §2
L6 [8] = test: Increase of myc-tagged GLUT1 translocation in rat L6 cell plasma membrane at 25 uM after 30 mins to 5 hrs by colorimetric analysis; format: functional, cell-based
Method in brief: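 L6 lines stably carrying GLUT4myc or GLUT1myc, treated 5 h with test agent or DMSO; insulin given for 30 min. Live myotubes incubated with rabbit anti-c-Myc (1:200), washed, fixed in 3% formaldehyde, then HRP anti-rabbit IgG (1:2000). Developed with OPD and read at 492 nm to give relative surface transporter abundance.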

L6 [9] = test: Cytotoxicity against rat L6 cells assessed as cell viability at 25 to 200 uM after 24 hrs by MTT assay; format: cell-based; conditions: l6, 24 h
[10] = molecular target: 5'-AMP-activated protein kinase catalytic subunit alpha-2 (Rattus norvegicus) (UniProt Q09137); test: Activation of AMPK in rat L6 cells assessed as AS-160 phosphorylation at Thr642 at 25 uM after 3 hrs by Western blot analysis relative to control; format: cell-based
Chain of 5'-AMP-activated protein kinase catalytic subunit alpha-2 (Rattus norvegicus) (Q09137 whole entry): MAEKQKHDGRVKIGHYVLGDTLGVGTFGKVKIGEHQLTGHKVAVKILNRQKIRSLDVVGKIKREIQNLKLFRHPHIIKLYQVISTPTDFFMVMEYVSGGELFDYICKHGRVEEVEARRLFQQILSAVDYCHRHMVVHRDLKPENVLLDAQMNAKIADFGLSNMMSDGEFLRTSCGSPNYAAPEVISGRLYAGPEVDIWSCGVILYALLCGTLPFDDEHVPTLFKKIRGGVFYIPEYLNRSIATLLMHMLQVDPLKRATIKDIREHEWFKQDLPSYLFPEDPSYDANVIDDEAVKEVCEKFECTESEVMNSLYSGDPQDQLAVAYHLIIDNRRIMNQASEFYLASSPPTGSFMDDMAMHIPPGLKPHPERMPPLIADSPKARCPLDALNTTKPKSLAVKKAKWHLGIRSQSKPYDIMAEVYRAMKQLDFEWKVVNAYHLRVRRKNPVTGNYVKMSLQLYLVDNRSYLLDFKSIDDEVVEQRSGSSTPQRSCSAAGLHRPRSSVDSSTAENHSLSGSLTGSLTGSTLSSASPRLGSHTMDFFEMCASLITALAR
Method in brief: (§3)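 Fully differentiated L6 myotubes, preincubated 3 h with or without 5 μM Compound C. Test agents: compound at 25 μM for 3 h, sorbitol 250 mM for 40 min, AICAR 4 mM for 30 min. Whole-cell lysates probed by Western blot for pSer79-ACC, ACC, pThr642-AS-160, AS-160 and α-tubulin; band densities summarized, n=3, vs respective controls.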

[11] = molecular target: 5'-AMP-activated protein kinase catalytic subunit alpha-2 (Rattus norvegicus) (UniProt Q09137); test: Activation of AMPK in rat L6 cells assessed as AS-160 phosphorylation at Thr642 at 250 mM after 40 mins by Western blot analysis relative to control; format: cell-based; method in brief: as §3
[12] = molecular target: 5'-AMP-activated protein kinase catalytic subunit alpha-2 (Rattus norvegicus) (UniProt Q09137); test: Activation of AMPK in rat L6 cells assessed as ACC phosphorylation at Ser79 at 4 mM after 30 mins by Western blot analysis relative to control; format: cell-based; method in brief: as §3
[13] = molecular target: 5'-AMP-activated protein kinase catalytic subunit alpha-2 (Rattus norvegicus) (UniProt Q09137); test: Activation of AMPK in rat L6 cells assessed as increase of [3H]dGlc uptake at 25 uM after 5 hrs in presence of insulin; format: cell-based
Method in brief: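 Myotubes in serum-free αMEM with 0.5% BSA and 23.0 mM D-glucose for 9 h. Compound 25 μM or DMSO (0.1% v/v) given for the last 5 h; insulin 100 nM for the last 20 min. [3H]dGlc uptake read as 5-min PBS pulse with 0.1 mmol/L dGlc; basal rate taken as 100%.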

[14] = molecular target: 5'-AMP-activated protein kinase catalytic subunit alpha-2 (Rattus norvegicus) (UniProt Q09137); test: Activation of AMPK in rat L6 cells assessed as increase of [3H]dGlc uptake at 25 uM after 5 hrs relative to control; format: cell-based
Method in brief: (§4)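 Fully differentiated L6 myotubes preincubated 24 h in αMEM with 2% FCS and 23.0 mmol/L D-glucose, then 4 h serum-free with 0.5% BSA. Compound or DMSO vehicle given for the indicated times or concentrations. Uptake read after 5 min at room temperature in PBS pH 7.4 with 0.1 mmol/L dGlc and 1.3 μCi/mL [3H]dGlc, by scintillation of SDS lysates. Zero-time basal rate set as 100%; n=6.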

[15] = molecular target: 5'-AMP-activated protein kinase catalytic subunit alpha-2 (Rattus norvegicus) (UniProt Q09137); test: Activation of AMPK in rat L6 cells assessed as increase of [3H]dGlc uptake at 25 uM up to 24 hrs; format: cell-based; method in brief: as §4
L6 [16] = test: Activation of AMPKalpha in rat L6 cells assessed as phosphorylation at Thr172 at 100 uM after 4 hrs by Western blot analysis relative to control; format: cell-based
Method in brief: (§5)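 L6 myotubes treated 4 h with increasing compound concentrations (5 to 150 μM) or DMSO. Whole-cell lysates immunoblotted for pThr172-AMPKα, AMPKα and α-tubulin; phosphorylation expressed relative to DMSO-treated control.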

L6 [17] = test: Activation of AMPKalpha in rat L6 cells assessed as phosphorylation at Thr172 at 50 uM after 4 hrs by Western blot analysis relative to control; format: cell-based; method in brief: as §5
L6 [18] = test: Activation of AMPKalpha in rat L6 cells assessed as phosphorylation at Thr172 at 25 uM after 4 hrs by Western blot analysis relative to control; format: cell-based; method in brief: as §5
L6 [19] = test: Activation of AMPKalpha in rat L6 cells assessed as phosphorylation at Thr172 at 15 uM after 4 hrs by Western blot analysis relative to control; format: cell-based; method in brief: as §5
L6 [20] = test: Activation of AMPKalpha in rat L6 cells assessed as phosphorylation at Thr172 at 10 uM after 4 hrs by Western blot analysis relative to control; format: cell-based; method in brief: as §5
[21] = molecular target: 5'-AMP-activated protein kinase catalytic subunit alpha-2 (Rattus norvegicus) (UniProt Q09137); test: Activation of AMPK in rat L6 cells assessed as increase of [3H]dGlc uptake after 5 hrs; format: cell-based; method in brief: as §4
[22] = molecular target: 5'-AMP-activated protein kinase catalytic subunit alpha-2 (Rattus norvegicus) (UniProt Q09137); test: Activation of AMPK in rat L6 cells assessed as increase of [3H]dGlc uptake at 10 to 200 uM; format: cell-based; conditions: TDE = time-dependent effect; method in brief: as §4
[23] = molecular target: 5'-AMP-activated protein kinase catalytic subunit alpha-2 (Rattus norvegicus) (UniProt Q09137); test: Activation of AMPK in rat L6 cells assessed as AS-160 phosphorylation at Thr642 after 30 mins by Western blot analysis relative to control

inhibition (INH) (Cytochrome P450 2C19): Not Active | inhibition (INH) (Cytochrome P450 2C9): Not Active | inhibition (INH) (Cytochrome P450 2D6): 64.4% | inhibition (INH) (Cytochrome P450 3A4): 77.1% | microsomal CLint at 2 µM [4]: 692 µL/min/mg | fold change (FC) [10]: 1.09 | fold change (FC) [11]: 1.55 | fold change (FC) [12]: 3.63 | Activity [13]: Active | Activity [14]: Active | Activity [15]: Active | Activity [21]: Dose-dependent effect | Activity [22]: tde | fold change (FC) [23]: 1.62
SMILES: CCOc1ccc2nc(SCc3nc4ccccc4s3)sc2c1
Activity (L6 [1]): inactive | Activity (L6 [2]): inactive | Activity (Mus musculus [3]): 40% | Activity (Mus musculus [5]): 45% | Activity (Mus musculus [6]): 30% | Activity (Mus musculus [7]): Active | Activity (L6 [8]): inactive | Activity (L6 [9]): Non-toxic | fold change (FC) (L6 [16]): 5.2 | fold change (FC) (L6 [17]): 6 | fold change (FC) (L6 [18]): 6.8 | fold change (FC) (L6 [19]): 5.5 | fold change (FC) (L6 [20]): 4.7
